The target of experiment [1] is Genome polyprotein (West Nile virus) (UniProt P06935). Put plainly: Inhibition of WNV NS2B-NS3 protease expressed in Escherichia coli BL21 lambda (DE3) cells using Abz-Gly-Leu-Lys-Arg-Gly-Gly-3-(NO2)Tyr as substrate at 50 uM preincubated for 15 mins followed by substrate addition measured for 15 mins by FRET assay relative to control.
Experiment [2] has as its system dengue virus type 2. Put plainly: Inhibition of DENV serotype 2 NS2B-NS3 protease expressed in Escherichia coli BL21 lambda (DE3) cells using Abz-Nle-Lys-Arg-Arg-Ser-3-(NO2)Tyr as substrate at 50 uM preincubated for 15 mins followed by substrate addition measured for 15 mins by FRET assay relative to control.
Experiment [3] has as its target Prothrombin (Homo sapiens) (UniProt P00734). Put plainly: Inhibition of thrombin (unknown origin) using Boc-Val-Pro-Arg-AMC as substrate at 25 uM preincubated for 15 mins followed by substrate addition measured for 10 mins by FRET assay relative to control.
A further experiment addresses Genome polyprotein (West Nile virus, UniProt P06935). As to the kind of experiment: Inhibition of WNV NS2B-NS3 protease expressed in Escherichia coli BL21 lambda (DE3) cells using Abz-Gly-Leu-Lys-Arg-Gly-Gly-3-(NO2)Tyr as substrate preincubated for 15 mins followed by substrate addition measured for 15 mins by FRET assay. The method in brief:
(§1)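 IC50 by FRET assay at substrate 50 μM; DENV protease at 100 nM, WNV protease at 150 nM. Measured in triplicate.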

Experiment [4] in a line: Inhibition of DENV serotype 2 NS2B-NS3 protease expressed in Escherichia coli BL21 lambda (DE3) cells using Abz-Nle-Lys-Arg-Arg-Ser-3-(NO2)Tyr as substrate preincubated for 15 mins followed by substrate addition measured for 15 mins by FRET assay. Also noted: species or system dengue virus type 2. The method in brief: as §1
In experiment [5] the test system is dengue virus type 2. As to the kind of experiment: Inhibition of DENV serotype 2 NS2B-NS3 protease expressed in Escherichia coli BL21 lambda (DE3) cells by HPLC-based assay.

Active and inactive are the calls of the source. The rule behind the calls is not given here.

By inhibition is commonly meant the drop in the measured response relative to a control, in per cent. One may read the IC50 as the concentration at which inhibition is half-maximal. Low readings indicate inhibition by little substance, high ones a need for much substance.

Sequence of Genome polyprotein (P06935 1371-1501 limits assumed): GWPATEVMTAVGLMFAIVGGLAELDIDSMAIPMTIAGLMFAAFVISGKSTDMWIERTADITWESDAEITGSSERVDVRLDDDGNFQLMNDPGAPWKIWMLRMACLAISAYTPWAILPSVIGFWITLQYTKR
Sequence of Genome polyprotein (P06935 1502-2120 limits assumed): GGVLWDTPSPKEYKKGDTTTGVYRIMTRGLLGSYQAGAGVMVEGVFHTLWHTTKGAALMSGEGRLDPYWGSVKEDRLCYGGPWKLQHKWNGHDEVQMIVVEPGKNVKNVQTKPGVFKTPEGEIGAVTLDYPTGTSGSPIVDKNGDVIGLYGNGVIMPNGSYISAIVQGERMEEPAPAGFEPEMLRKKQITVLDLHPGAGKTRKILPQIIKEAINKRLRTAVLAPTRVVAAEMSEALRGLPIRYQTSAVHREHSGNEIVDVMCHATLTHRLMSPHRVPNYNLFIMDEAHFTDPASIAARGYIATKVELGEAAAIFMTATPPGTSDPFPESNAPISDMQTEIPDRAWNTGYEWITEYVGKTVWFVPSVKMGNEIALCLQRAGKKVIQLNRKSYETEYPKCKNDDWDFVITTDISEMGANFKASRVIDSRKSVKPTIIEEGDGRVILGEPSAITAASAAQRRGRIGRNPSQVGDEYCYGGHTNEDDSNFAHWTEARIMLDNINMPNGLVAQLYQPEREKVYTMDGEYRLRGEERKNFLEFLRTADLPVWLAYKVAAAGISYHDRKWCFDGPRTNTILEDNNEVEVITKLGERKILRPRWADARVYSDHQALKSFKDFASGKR
Sequence of Genome polyprotein (West Nile virus) (P06935 whole entry): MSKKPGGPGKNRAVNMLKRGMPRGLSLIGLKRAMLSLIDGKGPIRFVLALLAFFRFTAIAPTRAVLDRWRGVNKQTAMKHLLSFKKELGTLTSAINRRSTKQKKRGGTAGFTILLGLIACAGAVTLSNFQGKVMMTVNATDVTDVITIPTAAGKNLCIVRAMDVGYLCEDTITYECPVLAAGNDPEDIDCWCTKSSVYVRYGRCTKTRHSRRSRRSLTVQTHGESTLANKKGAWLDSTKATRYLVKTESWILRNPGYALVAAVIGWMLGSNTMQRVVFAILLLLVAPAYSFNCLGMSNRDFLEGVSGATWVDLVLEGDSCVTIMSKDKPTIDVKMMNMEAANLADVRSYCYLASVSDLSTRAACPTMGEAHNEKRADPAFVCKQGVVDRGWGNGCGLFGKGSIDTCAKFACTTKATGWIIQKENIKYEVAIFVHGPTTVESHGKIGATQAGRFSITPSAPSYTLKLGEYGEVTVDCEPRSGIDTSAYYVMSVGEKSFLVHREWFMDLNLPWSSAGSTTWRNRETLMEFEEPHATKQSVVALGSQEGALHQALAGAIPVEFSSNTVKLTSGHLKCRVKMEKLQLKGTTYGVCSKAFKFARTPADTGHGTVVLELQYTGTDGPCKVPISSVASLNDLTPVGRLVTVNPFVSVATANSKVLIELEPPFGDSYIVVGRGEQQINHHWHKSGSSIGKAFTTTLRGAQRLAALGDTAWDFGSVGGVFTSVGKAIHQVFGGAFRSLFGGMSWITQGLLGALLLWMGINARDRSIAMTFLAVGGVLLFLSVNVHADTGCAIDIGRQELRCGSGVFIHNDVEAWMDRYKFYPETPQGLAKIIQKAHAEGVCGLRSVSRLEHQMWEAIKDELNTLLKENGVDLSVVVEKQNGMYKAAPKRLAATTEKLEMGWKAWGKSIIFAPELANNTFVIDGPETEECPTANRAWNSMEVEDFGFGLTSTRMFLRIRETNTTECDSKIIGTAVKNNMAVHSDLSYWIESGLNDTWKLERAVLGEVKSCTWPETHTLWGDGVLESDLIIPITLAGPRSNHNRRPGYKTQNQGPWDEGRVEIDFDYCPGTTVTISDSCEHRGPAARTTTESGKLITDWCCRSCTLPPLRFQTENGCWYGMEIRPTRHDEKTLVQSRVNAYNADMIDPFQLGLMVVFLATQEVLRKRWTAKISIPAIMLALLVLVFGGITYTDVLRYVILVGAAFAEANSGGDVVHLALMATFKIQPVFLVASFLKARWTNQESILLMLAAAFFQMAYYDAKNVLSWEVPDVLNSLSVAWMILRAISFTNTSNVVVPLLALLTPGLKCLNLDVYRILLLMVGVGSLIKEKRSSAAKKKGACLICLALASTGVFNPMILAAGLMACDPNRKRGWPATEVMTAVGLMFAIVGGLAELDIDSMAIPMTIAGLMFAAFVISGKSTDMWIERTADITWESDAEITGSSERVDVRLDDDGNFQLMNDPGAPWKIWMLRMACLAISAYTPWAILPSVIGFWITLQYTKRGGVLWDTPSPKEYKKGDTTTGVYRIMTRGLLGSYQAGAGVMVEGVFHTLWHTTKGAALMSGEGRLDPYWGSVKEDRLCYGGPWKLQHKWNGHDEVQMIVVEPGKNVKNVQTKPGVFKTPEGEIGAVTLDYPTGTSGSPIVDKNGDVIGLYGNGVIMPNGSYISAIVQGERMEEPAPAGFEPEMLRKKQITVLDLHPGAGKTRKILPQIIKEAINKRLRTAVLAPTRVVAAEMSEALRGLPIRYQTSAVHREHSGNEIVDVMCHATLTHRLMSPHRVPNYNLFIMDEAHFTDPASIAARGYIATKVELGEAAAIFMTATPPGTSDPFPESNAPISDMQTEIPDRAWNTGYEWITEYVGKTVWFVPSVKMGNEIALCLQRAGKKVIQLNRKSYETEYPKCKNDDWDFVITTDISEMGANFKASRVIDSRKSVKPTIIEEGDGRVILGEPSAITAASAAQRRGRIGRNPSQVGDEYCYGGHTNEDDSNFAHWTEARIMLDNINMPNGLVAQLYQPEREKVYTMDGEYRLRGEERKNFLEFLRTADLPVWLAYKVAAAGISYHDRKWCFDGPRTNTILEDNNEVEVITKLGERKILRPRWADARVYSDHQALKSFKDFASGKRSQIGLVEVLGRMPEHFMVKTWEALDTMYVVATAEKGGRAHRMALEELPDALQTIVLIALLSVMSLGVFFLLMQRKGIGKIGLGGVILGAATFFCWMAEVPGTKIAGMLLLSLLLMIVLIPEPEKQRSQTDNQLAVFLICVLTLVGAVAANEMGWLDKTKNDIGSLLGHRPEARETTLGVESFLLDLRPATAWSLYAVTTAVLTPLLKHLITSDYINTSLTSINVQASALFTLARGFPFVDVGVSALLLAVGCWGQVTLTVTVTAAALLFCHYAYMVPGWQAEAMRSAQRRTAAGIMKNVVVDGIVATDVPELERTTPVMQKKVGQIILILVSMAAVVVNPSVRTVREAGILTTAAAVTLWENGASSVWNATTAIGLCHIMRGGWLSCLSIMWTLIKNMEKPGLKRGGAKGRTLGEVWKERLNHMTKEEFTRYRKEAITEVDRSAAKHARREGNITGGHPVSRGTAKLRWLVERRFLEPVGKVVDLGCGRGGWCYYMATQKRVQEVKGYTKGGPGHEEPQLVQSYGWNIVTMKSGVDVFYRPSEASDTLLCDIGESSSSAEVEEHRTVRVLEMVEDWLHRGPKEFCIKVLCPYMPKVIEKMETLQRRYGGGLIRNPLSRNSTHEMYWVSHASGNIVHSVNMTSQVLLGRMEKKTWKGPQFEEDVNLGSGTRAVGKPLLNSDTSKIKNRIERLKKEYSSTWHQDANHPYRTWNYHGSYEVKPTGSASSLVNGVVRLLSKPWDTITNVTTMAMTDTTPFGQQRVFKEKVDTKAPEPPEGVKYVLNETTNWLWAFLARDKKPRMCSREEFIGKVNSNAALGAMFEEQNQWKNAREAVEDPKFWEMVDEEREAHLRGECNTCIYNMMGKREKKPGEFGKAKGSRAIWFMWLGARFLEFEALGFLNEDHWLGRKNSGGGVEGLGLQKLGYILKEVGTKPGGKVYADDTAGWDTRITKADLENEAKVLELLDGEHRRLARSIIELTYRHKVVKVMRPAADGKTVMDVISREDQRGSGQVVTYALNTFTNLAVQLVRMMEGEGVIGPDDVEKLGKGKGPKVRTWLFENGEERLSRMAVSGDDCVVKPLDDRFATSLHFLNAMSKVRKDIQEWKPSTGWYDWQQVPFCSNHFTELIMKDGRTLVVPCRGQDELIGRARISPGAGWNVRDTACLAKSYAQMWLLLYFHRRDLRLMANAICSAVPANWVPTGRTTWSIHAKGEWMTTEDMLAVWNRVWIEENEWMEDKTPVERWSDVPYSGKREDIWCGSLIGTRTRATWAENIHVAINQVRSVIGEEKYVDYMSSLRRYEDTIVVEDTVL

In the case of `CC(C)(C)CCN1C(=O)S/C(=C\c2ccc(C(=O)N[C@@H](CCCNC(=N)N)C(=O)N[C@@H](CCCCN)C(=O)N[C@H](C(N)=O)c3ccccc3)cc2)C1=O`, the inhibition was 98.9% in experiment [1], 101% in the experiment on dengue virus type 2 [2] and 9.7% in experiment [3]. Besides, the concentration for half-maximal inhibition (IC50) worked out at 1910 nM against Genome polyprotein and 510 nM in experiment [4].
As for `C#CCCN1C(=O)S/C(=C\c2ccc(C(=O)O)cc2)C1=O`, the inhibition in experiment [1] stood at 20.8%. The inhibition entry in the experiment with dengue virus type 2 [5] and in the experiment with dengue virus type 2 [2] was “inactive” each time.
As for `CC(C)N1C(=O)S/C(=C\c2ccc(C(=O)O)cc2)C1=O`, the inhibition was determined as 34.8% in experiment [1] and 16.3% with dengue virus type 2 [2]. For the same molecule, the inhibition result with dengue virus type 2 [5] is “inactive”.
Consider `C#CCN1C(=O)S/C(=C\c2ccc(C(=O)N[C@@H](CCCNC(=N)N)C(=O)N[C@@H](CCCCN)C(=O)N[C@H](C(N)=O)c3ccccc3)cc2)C1=O`, for which the results for the inhibition (in experiment [1]; in the experiment on dengue virus type 2 [2]; in experiment [3]) were 93.1%, 99.2% and 10.9%, respectively. In addition, the figures for the 50% inhibitory concentration (IC50) (on Genome polyprotein; in experiment [4]) were 2360 nM and 990 nM, respectively.
Taken in the same sequence, the figures for `C#CCCCN1C(=O)S/C(=C\c2ccc(C(=O)N[C@@H](CCCNC(=N)N)C(=O)N[C@@H](CCCCN)C(=O)N[C@H](C(N)=O)c3ccccc3)cc2)C1=O` were 105%, 103%, 10.4%, 2750 nM and 850 nM.
Taken in the same sequence, the figures for `CC(C)CN1C(=O)S/C(=C\c2ccc(C(=O)N[C@@H](CCCNC(=N)N)C(=O)N[C@@H](CCCCN)C(=O)N[C@H](C(N)=O)c3ccccc3)cc2)C1=O` were 90.7%, 99.6%, “inactive”, 6240 nM and 1010 nM.
Take `N=C(N)NCCC[C@H](NC(=O)c1ccc(/C=C2\SC(=O)N(CC3CCC3)C2=O)cc1)C(=O)N[C@@H](CCCCN)C(=O)N[C@H](C(N)=O)c1ccccc1`: the inhibition in experiment [1] was found to be 95.9%; with dengue virus type 2 [2], 99.7%; in experiment [3], 8%. Also, the IC50 on Genome polyprotein is 1390 nM; in experiment [4], 780 nM.
`CC(C)CCN1C(=O)S/C(=C\c2ccc(C(=O)N[C@@H](CCCNC(=N)N)C(=O)N[C@@H](CCCCN)C(=O)N[C@H](C(N)=O)c3ccccc3)cc2)C1=O`: the inhibition in experiment [1] is 95.4%; in the experiment on dengue virus type 2 [2], 100%; in experiment [3] it was 7.3%. In addition, the IC50 against Genome polyprotein worked out at 1760 nM; in experiment [4] it was 900 nM.
`O=C(O)c1ccc(/C=C2\SC(=O)N(CC34CC5CC(CC(C5)C3)C4)C2=O)cc1`: the inhibition result (in experiment [1]; in the experiment on dengue virus type 2 [5]; in the experiment on dengue virus type 2 [2]) was “inactive” throughout.
Consider `CCC(CC)CN1C(=O)S/C(=C\c2ccc(C(=O)N[C@@H](CCCNC(=N)N)C(=O)N[C@@H](CCCCN)C(=O)N[C@H](C(N)=O)c3ccccc3)cc2)C1=O`, for which the inhibition in experiment [1] was 99.2%; in the experiment with dengue virus type 2 [2], 100%; in experiment [3], 8.7%. For the same molecule, the half-maximal inhibitory concentration (IC50) against Genome polyprotein stood at 1350 nM; in experiment [4], 650 nM.
In the case of `N=C(N)NCCC[C@H](NC(=O)c1ccc(/C=C2\SC(=O)N(C3CCCCC3)C2=O)cc1)C(=O)N[C@@H](CCCCN)C(=O)N[C@H](C(N)=O)c1ccccc1`, the inhibition in experiment [1] was 98%; in the experiment on dengue virus type 2 [2] it was 101%; in experiment [3] it was 9.5%. The results for the IC50 (on Genome polyprotein; in experiment [4]) were 1710 nM and 790 nM, respectively.
For the molecule `CCC(CC)N1C(=O)S/C(=C\c2ccc(C(=O)O)cc2)C1=O`, the results for the inhibition (in experiment [1]; in the experiment on dengue virus type 2 [2]) were 40.7% and 11.2%, respectively. For the same molecule, the inhibition result in the experiment on dengue virus type 2 [5] was “inactive”.
For `N=C(N)NCCC[C@H](NC(=O)c1ccc(/C=C2\SC(=O)N(CC3CCCC3)C2=O)cc1)C(=O)N[C@@H](CCCCN)C(=O)N[C@H](C(N)=O)c1ccccc1`, the values for the inhibition (in experiment [1]; in the experiment on dengue virus type 2 [2]; in experiment [3]) were 98.8%, 100% and 10.1%, respectively. Further, the half-inhibitory concentration (IC50) stood at 1010 nM against Genome polyprotein and 850 nM in experiment [4].
On to `CC(C)(C)CN1C(=O)S/C(=C\c2ccc(C(=O)O)cc2)C1=O`, for which the inhibition in experiment [1] came out at 41.1%; with dengue virus type 2 [2], 13.1%. Further, the inhibition result with dengue virus type 2 [5] was “inactive”.
In the case of `N=C(N)NCCC[C@H](NC(=O)c1ccc(/C=C2\SC(=O)N(C3CCCCCC3)C2=O)cc1)C(=O)N[C@@H](CCCCN)C(=O)N[C@H](C(N)=O)c1ccccc1`, the inhibition in experiment [1] worked out at 101%; in the experiment on dengue virus type 2 [2] it was 100%; in experiment [3] it was 11.5%. Also, the IC50 against Genome polyprotein was 2110 nM; in experiment [4], 830 nM.
Consider `CCC(C)N1C(=O)S/C(=C\c2ccc(C(=O)N[C@@H](CCCNC(=N)N)C(=O)N[C@@H](CCCCN)C(=O)N[C@H](C(N)=O)c3ccccc3)cc2)C1=O` (stereo partly specified), for which the inhibition in experiment [1] is 92.8%; in the experiment with dengue virus type 2 [2], 102%; in experiment [3], 38.9%. Further, the IC50 against Genome polyprotein came to 2500 nM; in experiment [4], 920 nM.
Taken in the same sequence, the figures for `N=C(N)NCCC[C@H](NC(=O)c1ccc(/C=C2\SC(=O)N(C3CCC3)C2=O)cc1)C(=O)N[C@@H](CCCCN)C(=O)N[C@H](C(N)=O)c1ccccc1` were 95.3%, 100%, 4.7%, 1690 nM and 620 nM.
As to `N=C(N)NCCC[C@H](NC(=O)c1ccc(/C=C2\SC(=O)N(CC34CC5CC(CC(C5)C3)C4)C2=O)cc1)C(=O)N[C@@H](CCCCN)C(=O)N[C@H](C(N)=O)c1ccccc1`, the inhibition came to 107% in experiment [1], 102% in the experiment on dengue virus type 2 [2] and 6.6% in experiment [3]. In addition, the IC50 on Genome polyprotein is 1270 nM; in experiment [4], 740 nM.
The like results for `CCC(CC)N1C(=O)S/C(=C\c2ccc(C(=O)N[C@@H](CCCNC(=N)N)C(=O)N[C@@H](CCCCN)C(=O)N[C@H](C(N)=O)c3ccccc3)cc2)C1=O` were, in that order, 95%, 99.3%, 8%, 1120 nM and 740 nM.
Taken in the same sequence, the figures for `CC(C)(C)CN1C(=O)S/C(=C\c2ccc(C(=O)N[C@@H](CCCNC(=N)N)C(=O)N[C@@H](CCCCN)C(=O)N[C@H](C(N)=O)c3ccccc3)cc2)C1=O` were 93.5%, 101%, 9.7%, 2030 nM and 580 nM.
Taken in the same sequence, the figures for `N=C(N)NCCC[C@H](NC(=O)c1ccc(/C=C2\SC(=O)N(CCC3CCCCC3)C2=O)cc1)C(=O)N[C@@H](CCCCN)C(=O)N[C@H](C(N)=O)c1ccccc1` were 101%, 99.9%, 7.3%, 1130 nM and 1920 nM.
With `O=C(O)c1ccc(/C=C2\SC(=O)N(CC3CCCC3)C2=O)cc1`, the inhibition in experiment [1] is 32.4%; with dengue virus type 2 [2] it was 15.9%. Further, the inhibition result in the experiment with dengue virus type 2 [5] was “inactive”.
With `CC(C)N1C(=O)S/C(=C\c2ccc(C(=O)N[C@@H](CCCNC(=N)N)C(=O)N[C@@H](CCCCN)C(=O)N[C@H](C(N)=O)c3ccccc3)cc2)C1=O`, the inhibition was found to be 94.4% in experiment [1], 99.1% with dengue virus type 2 [2] and 8.5% in experiment [3]. In addition, the 50% inhibitory concentration (IC50) came to 3590 nM at Genome polyprotein and 470 nM in experiment [4].
On to `O=C(O)c1ccc(/C=C2\SC(=O)N(CC3CCCCC3)C2=O)cc1`, for which the inhibition in experiment [1] was 35%; in the experiment on dengue virus type 2 [2], 23%. In addition, the inhibition result with dengue virus type 2 [5] is “inactive”.

These data come from ChEMBL document CHEMBL3600374, “Dual inhibitors of the dengue and West Nile virus NS2B-NS3 proteases: Synthesis, biological evaluation and docking studies of novel peptide-hybrids” (Bioorg Med Chem, 2015).
